Data on nine compounds can be found in ChEMBL document CHEMBL1154440, “Design and synthesis of 2-(2,6-dibromophenyl)-3-heteroaryl-1,3-thiazolidin-4-ones as anti-HIV agents” (Eur J Med Chem, 2008).

Activity calls are given as the source filed them. The calls are words filed in the database; no cut-off is given here.

Test system in one data set: not listed separately
In words: Cytotoxicity against human MT4 cells by MTT assay. The data set is classed as cell-based.
Details: not given
In outline:
(§1)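 CC50 was measured in parallel with the antiviral assays. It is the compound concentration that reduced by 50% the number of viable cells in mock-infected MT-4 or CEM cultures.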
`Cc1cc(-c2ccccc2)nc(N2C(=O)CSC2c2c(Br)cccc2Br)n1` (configuration not stated) yielded a CC50 of 184 µM.

On to `O=C1CSC(c2c(Br)cccc2Br)N1c1ccccn1` (configuration not stated), for which it took 13.1 µM to reach half-maximal cytotoxicity (CC50). Against the preceding compound, the CC50 is about 14-fold lower.

Take `Cc1cc(C(F)(F)F)nc(N2C(=O)CSC2c2c(Br)cccc2Br)n1` (configuration not stated): the CC50 came out at 32.6 µM. Compared with the last compound, the CC50 is about 2.5-fold higher.

`O=C1CSC(c2c(Br)cccc2Br)N1Cc1ccco1` (configuration not stated) gave a CC50 of 36.4 µM.

In the case of `Cc1nc(N2C(=O)CSC2c2c(Br)cccc2Br)ccc1Br` (configuration not stated), the CC50 stood at 98 µM.

For `Cc1cc(N2C(=O)CSC2c2c(Br)cccc2Br)nc(C)n1` (configuration not stated), the half-maximal cytotoxic concentration (CC50) amounted to 33.4 µM.

`O=C1CSC(c2c(Br)cccc2Br)N1Cc1ccccn1` (configuration not stated) came in with a cytotoxic concentration (CC50) of 174 µM. This CC50 lies about 5.2-fold higher than the previous one.

In turn, `O=C1CSC(c2c(Br)cccc2Br)N1c1ncccn1` (configuration not stated) gave a 50% cytotoxic concentration (CC50) of 172 µM.

`Cc1ccnc2c1NC(=O)c1cccnc1N2C1CC1` [NEVIRAPINE]: the cytotoxic concentration (CC50) was greater than 50 µM.

Test system in a further data set: not listed separately
In words: Cytotoxicity against human CEM cells by MTT assay. The class given is cell-based. The settings on record: CEM cells (CCRF-CEM). In a few lines:
as §1
`O=C1CSC(c2c(Br)cccc2Br)N1c1ccccn1` (configuration not stated) came in with a CC50 of 17.1 µM.

The compound `Cc1cc(C(F)(F)F)nc(N2C(=O)CSC2c2c(Br)cccc2Br)n1` (configuration not stated) showed a CC50 of 59.3 µM.

`O=C1CSC(c2c(Br)cccc2Br)N1Cc1ccco1` (configuration not stated) showed a CC50 of 36.6 µM. Compared with the last compound, the CC50 is about 1.6-fold lower.

On to `Cc1nc(N2C(=O)CSC2c2c(Br)cccc2Br)ccc1Br` (configuration not stated), for which the midpoint of cytotoxicity, the CC50, lay at 98 µM. Compared with the last compound, the CC50 is about 2.7-fold higher.

As for `Cc1cc(N2C(=O)CSC2c2c(Br)cccc2Br)nc(C)n1` (configuration not stated), the 50% cytotoxic concentration (CC50) worked out at 33.5 µM.

`O=C1CSC(c2c(Br)cccc2Br)N1Cc1ccccn1` (configuration not stated): half-maximal cytotoxicity (CC50) was put at 117 µM. Compared with the last compound, the CC50 is about 3.5-fold higher.

The compound `O=C1CSC(c2c(Br)cccc2Br)N1c1ncccn1` (configuration not stated) registered a 50% cytotoxic concentration (CC50) of 179 µM.

In turn, `Cc1ccnc2c1NC(=O)c1cccnc1N2C1CC1` [NEVIRAPINE] had a cytotoxic concentration (CC50) greater than 4 µM.

In a further data set the test system is Human immunodeficiency virus 1. Put plainly: Antiviral activity against HIV1 3B replication in human CEM cells assessed as inhibition of virus-induced syncytium formation after 4 days. The settings on record: Human immunodeficiency virus 1, 3B, CCRF-CEM, 96 h.
With `O=C1CSC(c2c(Br)cccc2Br)N1c1ccccn1` (configuration not stated), the EC50 worked out at 0.27 µM.

Consider `Cc1cc(C(F)(F)F)nc(N2C(=O)CSC2c2c(Br)cccc2Br)n1` (configuration not stated), for which the EC50 worked out at 0.36 µM.

`O=C1CSC(c2c(Br)cccc2Br)N1Cc1ccco1` (configuration not stated): the EC50 was 0.18 µM.

With `Cc1nc(N2C(=O)CSC2c2c(Br)cccc2Br)ccc1Br` (configuration not stated), the EC50 was found to be 1.83 µM.

As to `Cc1cc(N2C(=O)CSC2c2c(Br)cccc2Br)nc(C)n1` (configuration not stated), the EC50 was determined as 4.67 µM.

In the case of `O=C1CSC(c2c(Br)cccc2Br)N1Cc1ccccn1` (configuration not stated), the EC50 was found to be 0.63 µM.

In the case of `O=C1CSC(c2c(Br)cccc2Br)N1c1ncccn1` (configuration not stated), the EC50 stood at 0.23 µM.

In the case of `Cc1ccnc2c1NC(=O)c1cccnc1N2C1CC1` [NEVIRAPINE], the EC50 came out at 0.01 µM.

In the next data set the test system is Human immunodeficiency virus 2. Put plainly: Antiviral activity against HIV2 ROD replication in human MT4 cells assessed as inhibition of virus-induced cytopathic effect at subtoxic concentration after 5 days by tetrazolium-based colorimetric assay. The class given is functional, organism-based.
Details: not given
As for `Cc1cc(-c2ccccc2)nc(N2C(=O)CSC2c2c(Br)cccc2Br)n1` (configuration not stated), the outcome was inactive.

As for `O=C1CSC(c2c(Br)cccc2Br)N1c1ccccn1` (configuration not stated), the outcome was inactive.

On to `Cc1cc(C(F)(F)F)nc(N2C(=O)CSC2c2c(Br)cccc2Br)n1` (configuration not stated), for which the outcome was inactive.

On to `O=C1CSC(c2c(Br)cccc2Br)N1Cc1ccco1` (configuration not stated), for which the outcome was inactive.

As to `Cc1nc(N2C(=O)CSC2c2c(Br)cccc2Br)ccc1Br` (configuration not stated), the result was inactive.

In the case of `Cc1cc(N2C(=O)CSC2c2c(Br)cccc2Br)nc(C)n1` (configuration not stated), the outcome was inactive.

`O=C1CSC(c2c(Br)cccc2Br)N1Cc1ccccn1` (configuration not stated): the result was inactive.

On to `O=C1CSC(c2c(Br)cccc2Br)N1c1ncccn1` (configuration not stated), for which the result was inactive.

As to `Cc1ccnc2c1NC(=O)c1cccnc1N2C1CC1` [NEVIRAPINE], the result was inactive.

Test system in the next data set: not listed separately
Put plainly: Selectivity index, ratio of CC50 for human CEM cells to EC50 for HIV1 3B. The class given is toxicity, cell-based, CCRF-CEM. The settings on record: read-out: Ratio CC50/EC50.
For the compound `O=C1CSC(c2c(Br)cccc2Br)N1c1ccccn1` (configuration not stated), the selectivity ratio was 66.

As for `Cc1cc(C(F)(F)F)nc(N2C(=O)CSC2c2c(Br)cccc2Br)n1` (configuration not stated), the selectivity ratio was 161.

`O=C1CSC(c2c(Br)cccc2Br)N1Cc1ccco1` (configuration not stated): the selectivity ratio turned out to be 200.

Regarding `Cc1nc(N2C(=O)CSC2c2c(Br)cccc2Br)ccc1Br` (configuration not stated), the selectivity ratio was 53.

Turning to `Cc1cc(N2C(=O)CSC2c2c(Br)cccc2Br)nc(C)n1` (configuration not stated), the selectivity ratio was 7.

As for `O=C1CSC(c2c(Br)cccc2Br)N1Cc1ccccn1` (configuration not stated), the selectivity ratio was determined as 283.

On to `O=C1CSC(c2c(Br)cccc2Br)N1c1ncccn1` (configuration not stated), for which the selectivity ratio was found to be 769.

On to `Cc1ccnc2c1NC(=O)c1cccnc1N2C1CC1` [NEVIRAPINE], for which the selectivity ratio is greater than 370.

For a further data set, the target named is Human immunodeficiency virus type 1 reverse transcriptase (Human immunodeficiency virus 1) (UniProt Q72547). Put plainly: Inhibition of HIV1 reverse transcriptase at 100 ug/ml after 1 hr by microtiter plate ELISA.
Details: not given
In a few lines:
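Nonradioactive kit ELISA. HIV-1 RT, template/primer and biotin- and DIG-labelled dNTPs were incubated in lysis buffer with or without inhibitor for 1 h at 37 °C. Product was captured on streptavidin and detected with anti-DIG-peroxidase and ABTS substrate. Absorbance at 405 nm is proportional to RT activity.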
As to `Cc1cc(-c2ccccc2)nc(N2C(=O)CSC2c2c(Br)cccc2Br)n1` (configuration not stated), the inhibition turned out to be 17.8%.

On to `O=C1CSC(c2c(Br)cccc2Br)N1c1ccccn1` (configuration not stated), for which the inhibition stood at 85.2%.

For `Cc1cc(C(F)(F)F)nc(N2C(=O)CSC2c2c(Br)cccc2Br)n1` (configuration not stated), the inhibition was 85.4%.

`O=C1CSC(c2c(Br)cccc2Br)N1Cc1ccco1` (configuration not stated): the inhibition turned out to be 99%.

As for `Cc1nc(N2C(=O)CSC2c2c(Br)cccc2Br)ccc1Br` (configuration not stated), the inhibition is 61.4%.

`Cc1cc(N2C(=O)CSC2c2c(Br)cccc2Br)nc(C)n1` (configuration not stated) returned an inhibition of 66.4%.

As to `O=C1CSC(c2c(Br)cccc2Br)N1Cc1ccccn1` (configuration not stated), the inhibition is 97.6%.

Consider `O=C1CSC(c2c(Br)cccc2Br)N1c1ncccn1` (configuration not stated), for which the inhibition was found to be 100%.

The test system of another data set is Human immunodeficiency virus 2. Put plainly: Antiviral activity against HIV2 ROD replication in human CEM cells assessed as inhibition of virus-induced syncytium formation at subtoxic concentration after 4 days. The settings on record: CCRF-CEM.
In the case of `Cc1cc(-c2ccccc2)nc(N2C(=O)CSC2c2c(Br)cccc2Br)n1` (configuration not stated), the outcome was inactive.

On to `O=C1CSC(c2c(Br)cccc2Br)N1c1ccccn1` (configuration not stated), for which the result was inactive.

Take `Cc1cc(C(F)(F)F)nc(N2C(=O)CSC2c2c(Br)cccc2Br)n1` (configuration not stated): the result was inactive.

Turning to `O=C1CSC(c2c(Br)cccc2Br)N1Cc1ccco1` (configuration not stated), the result was inactive.

For `Cc1nc(N2C(=O)CSC2c2c(Br)cccc2Br)ccc1Br` (configuration not stated), the outcome was inactive.

On to `Cc1cc(N2C(=O)CSC2c2c(Br)cccc2Br)nc(C)n1` (configuration not stated), for which the outcome was inactive.

For the compound `O=C1CSC(c2c(Br)cccc2Br)N1Cc1ccccn1` (configuration not stated), the result was inactive.

In the case of `O=C1CSC(c2c(Br)cccc2Br)N1c1ncccn1` (configuration not stated), the outcome was inactive.

Take `Cc1ccnc2c1NC(=O)c1cccnc1N2C1CC1` [NEVIRAPINE]: the result was inactive.

Another data set deals with Human immunodeficiency virus 1. Put plainly: Antiviral activity against HIV1 3B replication in human MT4 cells assessed as inhibition of virus-induced cytopathic effect after 5 days by tetrazolium-based colorimetric assay. The data set is classed as functional, organism-based. The note with it: Human immunodeficiency virus 1, 3B, MT4, 120 h.
As for `Cc1cc(-c2ccccc2)nc(N2C(=O)CSC2c2c(Br)cccc2Br)n1` (configuration not stated), the half-maximal effective concentration (EC50) was greater than 8.65 µM.

On to `O=C1CSC(c2c(Br)cccc2Br)N1c1ccccn1` (configuration not stated), for which the EC50 is 0.22 µM.

As to `Cc1cc(C(F)(F)F)nc(N2C(=O)CSC2c2c(Br)cccc2Br)n1` (configuration not stated), the concentration for a half-maximal effect (EC50) turned out to be 0.32 µM.

As to `O=C1CSC(c2c(Br)cccc2Br)N1Cc1ccco1` (configuration not stated), the EC50 was 0.21 µM.

With `Cc1nc(N2C(=O)CSC2c2c(Br)cccc2Br)ccc1Br` (configuration not stated), the EC50 was 1.03 µM.

In the case of `Cc1cc(N2C(=O)CSC2c2c(Br)cccc2Br)nc(C)n1` (configuration not stated), the concentration giving a half-maximal response (EC50) came out at 5.21 µM.

`O=C1CSC(c2c(Br)cccc2Br)N1Cc1ccccn1` (configuration not stated): the concentration for a half-maximal effect (EC50) was 0.84 µM.

For the compound `O=C1CSC(c2c(Br)cccc2Br)N1c1ncccn1` (configuration not stated), the half-maximal effective concentration (EC50) came out at 0.24 µM.

On to `Cc1ccnc2c1NC(=O)c1cccnc1N2C1CC1` [NEVIRAPINE], for which the EC50 stood at 0.05 µM.

Test system in another data set: not listed separately
Put plainly: Selectivity index, ratio of CC50 for human MT4 cells to EC50 for HIV1 3B. The data set is classed as toxicity, cell-based. The note with it: read-out: Ratio CC50/EC50. In outline: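 Selectivity index is CC50/EC50. CC50 comes from the viable-cell count in mock-infected MT-4 cells.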
With `Cc1cc(-c2ccccc2)nc(N2C(=O)CSC2c2c(Br)cccc2Br)n1` (configuration not stated), the selectivity ratio was less than 21.

Turning to `O=C1CSC(c2c(Br)cccc2Br)N1c1ccccn1` (configuration not stated), the selectivity ratio was 60.

`Cc1cc(C(F)(F)F)nc(N2C(=O)CSC2c2c(Br)cccc2Br)n1` (configuration not stated): the selectivity ratio came to 99.

With `O=C1CSC(c2c(Br)cccc2Br)N1Cc1ccco1` (configuration not stated), the selectivity ratio turned out to be 171.

`Cc1nc(N2C(=O)CSC2c2c(Br)cccc2Br)ccc1Br` (configuration not stated): the selectivity ratio amounted to 96.

Regarding `Cc1cc(N2C(=O)CSC2c2c(Br)cccc2Br)nc(C)n1` (configuration not stated), the selectivity ratio was found to be 6.

For `O=C1CSC(c2c(Br)cccc2Br)N1Cc1ccccn1` (configuration not stated), the selectivity ratio was found to be 209.

For `O=C1CSC(c2c(Br)cccc2Br)N1c1ncccn1` (configuration not stated), the selectivity ratio was 687.

For `Cc1ccnc2c1NC(=O)c1cccnc1N2C1CC1` [NEVIRAPINE], the selectivity ratio was greater than 1000.
